Experimental data published in ChEMBL document CHEMBL1138356, “Design and synthesis of human immunodeficiency virus entry inhibitors: sulfonamide as an isostere for the alpha-ketoamide group” (J Med Chem, 2007).
pIC50: −log10 of the molar value.

How the values were obtained:
[1] = Cytotoxicity against human U87 cells expressing CD4 and CXCR4; type: cell-based, U-87MG ATCC
[2] = system: Human immunodeficiency virus 1; test: Antiviral activity against HIV1 pseudovirus in U87 cells expressing CD4 and CCR5 after 72 hrs by M33 pseudotyped assay; type: functional, organism-based, U-87MG ATCC; conditions: Human immunodeficiency virus 1, U-87 MG
Outline: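 M33 pseudotyped viral attachment assay giving IC50 values. Specificity for HIV was judged by counter-screening against AMLV-pseudotyped virus at concentrations above 100× the M33 IC50.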

SMILES | CC50 [1] | pIC50 [2]
COc1cccc2[nH]cc(S(=O)(=O)N3CCN(C(=O)c4ccccc4)C[C@H]3C)c12 | > 40 µM | 5.38
C[C@@H]1CN(C(=O)c2ccccc2)CCN1S(=O)(=O)c1c[nH]c2c(-n3ccnn3)ccc(F)c12 | > 40 µM | 6.82
C[C@@H]1CN(C(=O)c2ccccc2)CCN1S(=O)(=O)c1c[nH]c2c(-n3cc(CO)nn3)nccc12 | > 40 µM | 6.60
C[C@@H]1CN(C(=O)c2ccccc2)CCN1S(=O)(=O)c1c[nH]c2ncccc12 | > 40 µM | 6.07
COC(=O)[C@@H]1CN(C(=O)c2ccccc2)CCN1S(=O)(=O)c1c[nH]c2ncccc12 | > 40 µM | < 4.70
C[C@@H]1CN(S(=O)(=O)c2c[nH]c3ncccc23)CCN1C(=O)c1ccccc1 | > 40 µM | 4.89
C[C@@H]1CN(C(=O)c2ccccc2)CCN1S(=O)(=O)c1c[nH]c2ccccc12 | > 40 µM | 6.37
COc1ncc(OC)c2c(C(=O)C(=O)N3CCN(C(=O)c4ccccc4)CC3)c[nH]c12 | > 40 µM | 7.59
C[C@@H]1CN(C(=O)c2ccccc2)CCN1S(=O)(=O)c1c[nH]c2c(C#N)cc(F)cc12 | > 40 µM | 5.00
C[C@@H]1CN(C(=O)c2ccccc2)CCN1S(=O)(=O)c1c[nH]c2c(-n3nccn3)ccc(F)c12 | > 40 µM | 6.70
C[C@@H]1CN(C(=O)c2ccccc2)CCN1S(=O)(=O)c1c[nH]c2c(-n3cncn3)ccc(F)c12 | > 40 µM | 6.30
C[C@@H]1CN(C(=O)c2ccccc2)CCN1S(=O)(=O)c1c[nH]c2c(-n3ccnc3)nccc12 | > 40 µM | 7.10
C[C@H]1CN(S(=O)(=O)c2c[nH]c3ncccc23)CCN1C(=O)c1ccccc1 | > 40 µM | < 4.70
C[C@@H]1CN(C(=O)c2ccccc2)CCN1S(=O)(=O)c1c[nH]c2c(-n3nccn3)ncc(F)c12 | > 40 µM | 6.21
C[C@@H]1CN(C(=O)c2ccccc2)CCN1S(=O)(=O)c1c[nH]c2c(-n3ccnc3)ncc(F)c12 | > 40 µM | 7.44
CC[C@@H]1CN(C(=O)c2ccccc2)CCN1S(=O)(=O)c1c[nH]c2ncccc12 | > 40 µM | 4.80
C[C@@H]1CN(C(=O)c2cc3ccccc3o2)CCN1S(=O)(=O)c1c[nH]c2ncccc12 | > 40 µM | 5.52
C[C@@H]1CN(C(=O)c2ccccn2)CCN1S(=O)(=O)c1c[nH]c2ncccc12 | > 40 µM | 5.48
C[C@@H]1CN(C(=O)c2ccccc2)CCN1S(=O)(=O)c1c[nH]c2c(-n3ccnn3)ncc(F)c12 | > 40 µM | 8.15
C[C@H]1CN(C(=O)c2ccccc2)CCN1S(=O)(=O)c1c[nH]c2ncccc12 | > 40 µM | < 4.70
C[C@@H]1CN(C(=O)c2csc(N)n2)CCN1S(=O)(=O)c1c[nH]c2ncccc12 | > 40 µM | 6.28
C[C@@H]1CN(C(=O)c2cccc(Cl)c2)CCN1S(=O)(=O)c1c[nH]c2ncccc12 | > 40 µM | 5.08

SMILES | CC50 [1] | pIC50 [2]
C[C@@H]1CN(C(=O)c2cnccn2)CCN1S(=O)(=O)c1c[nH]c2ncccc12 | > 40 µM | 5.04
Cc1ccc(C(=O)N2CCN(S(=O)(=O)c3c[nH]c4ncccc34)[C@H](C)C2)s1 | > 40 µM | 5.64
CC1(C)CN(C(=O)c2ccccc2)CCN1S(=O)(=O)c1c[nH]c2ncccc12 | > 40 µM | < 4.70
C[C@@H]1CN(C(=O)c2csc(Br)n2)CCN1S(=O)(=O)c1c[nH]c2ncccc12 | > 40 µM | 6.38
C[C@@H]1CN(C(=O)c2ccccc2)CCN1S(=O)(=O)c1c[nH]c2c(-n3ccnn3)nccc12 | > 40 µM | 7.57
C[C@@H]1CN(C(=O)c2ccccc2)CCN1S(=O)(=O)c1c[nH]c2cccc(F)c12 | > 40 µM | 6.70
C[C@@H]1CN(C(=O)c2ccccc2)CCN1S(=O)(=O)c1c[nH]c2c(F)ccc(F)c12 | > 40 µM | 6.43
NC(=O)[C@@H]1CN(C(=O)c2ccccc2)CCN1S(=O)(=O)c1c[nH]c2ncccc12 | > 40 µM | < 4.70
NC(=O)[C@H]1CN(C(=O)c2ccccc2)CCN1S(=O)(=O)c1c[nH]c2ncccc12 | > 40 µM | < 4.70
C[C@@H]1CN(C(=O)c2ccccc2)CCN1S(=O)(=O)c1c[nH]c2c(F)c(F)c(F)c(F)c12 | > 40 µM | 5.33
O=C(c1ccccc1)N1CCN(S(=O)(=O)c2c[nH]c3ncccc23)CC1 | > 40 µM | 4.66
C[C@@H]1CN(C(=O)c2ccccc2)CCN1S(=O)(=O)c1c[nH]c2c(-n3cncn3)nccc12 | > 40 µM | 6.82
C[C@@H]1CN(C(=O)c2ccccc2)CCN1S(=O)(=O)c1c[nH]c2ccc(F)cc12 | > 40 µM | 5.44
O=C(C(=O)N1CCN(C(=O)c2ccccc2)CC1)c1c[nH]c2ncccc12 | > 40 µM | 6.28
C[C@@H]1CN(C(=O)c2ccccc2)CCN1S(=O)(=O)c1c[nH]c2ccc(C#N)cc12 | > 40 µM | < 4.70
COc1ncc(OC)c2c(C(=O)C(=O)N3CCN(C(=O)c4ccccc4)C[C@H]3C)c[nH]c12 | > 40 µM | 8.30
C[C@@H]1CN(C(=O)c2ccccc2)CCN1S(=O)(=O)c1c[nH]c2c(-n3cc(CF)nn3)nccc12 | > 40 µM | 6.62
COc1cc2c(S(=O)(=O)N3CCN(C(=O)c4ccccc4)C[C@H]3C)c[nH]c2cn1 | > 40 µM | 5.04
Cc1csc(C(=O)N2CCN(S(=O)(=O)c3c[nH]c4ncccc34)[C@H](C)C2)c1 | > 40 µM | 5.72
C[C@@H]1CN(C(=O)c2ccn(C)n2)CCN1S(=O)(=O)c1c[nH]c2ncccc12 | > 40 µM | 5.62
C[C@@H]1CN(C(=O)c2ccccc2)CCN1C(=O)C(=O)c1c[nH]c2ncccc12 | > 40 µM | 7.52
CC1CN(C(=O)c2ccccc2)CCN1S(=O)(=O)c1c[nH]c2c(Cl)nccc12 (racemic) | > 40 µM | 4.96

SMILES | CC50 [1] | pIC50 [2]
CC1CN(C(=O)c2ccccc2)CCN1S(=O)(=O)c1c[nH]c2c(-n3cncn3)nccc12 (racemic) | > 40 µM | 6.70
COCc1cn(-c2ncc(F)c3c(S(=O)(=O)N4CCN(C(=O)c5ccccc5)CC4C)c[nH]c23)nn1 (racemic) | > 40 µM | 6.24
CC1CN(C(=O)c2ccccc2)CCN1S(=O)(=O)c1c[nH]c2c(-n3cc(CN(C)C)nn3)nccc12 (racemic) | > 40 µM | 5.96
Cc1cn(-c2nccc3c(S(=O)(=O)N4CCN(C(=O)c5ccccc5)CC4C)c[nH]c23)nn1 (racemic) | > 40 µM | 6.07
CC1CN(C(=O)c2ccccc2)CCN1S(=O)(=O)c1c[nH]c2c(-c3cc[nH]n3)nccc12 (racemic) | > 40 µM | 6.85
CC1CN(C(=O)c2ccccc2)CCN1S(=O)(=O)c1c[nH]c2c(-c3cccnc3)nccc12 (racemic) | > 40 µM | 6.19
CC1CN(C(=O)c2ccccc2)CCN1S(=O)(=O)c1c[nH]c2c(-c3nccs3)nccc12 (racemic) | > 40 µM | 6.30
COc1cc2c(S(=O)(=O)N3CCN(C(=O)c4ccccc4)CC3C)c[nH]c2cn1 (racemic) | > 40 µM | < 4.40
CC1CN(C(=O)c2ccccc2)CCN1S(=O)(=O)c1c[nH]c2c(-n3cccn3)nccc12 (racemic) | > 40 µM | 6.52
CC1CN(C(=O)c2ccccc2)CCN1S(=O)(=O)c1c[nH]c2c(-n3cncn3)ncc(F)c12 (racemic) | > 40 µM | 7.10
CC1CN(C(=O)c2ccc3[nH]ccc3c2)CCN1S(=O)(=O)c1c[nH]c2ncccc12 (racemic) | > 40 µM | 5.34
CC1CN(C(=O)c2cccs2)CCN1S(=O)(=O)c1c[nH]c2ncccc12 (racemic) | > 40 µM | 5.34
CC1CN(C(=O)c2ccc3occc3c2)CCN1S(=O)(=O)c1c[nH]c2ncccc12 (racemic) | > 40 µM | 5.00
Cc1ccc(C(=O)N2CCN(S(=O)(=O)c3c[nH]c4ncccc34)C(C)C2)cc1 (racemic) | > 40 µM | 4.91
CC1CN(C(=O)c2ccc3scnc3c2)CCN1S(=O)(=O)c1c[nH]c2ncccc12 (racemic) | > 40 µM | 4.90
CC1CN(C(=O)c2ccccc2)CCN1S(=O)(=O)c1c[nH]c2c(Cl)nc(Cl)cc12 (racemic) | > 40 µM | < 4.40
CC1CN(C(=O)c2ccccc2)CCN1S(=O)(=O)c1c[nH]c2c(-n3ccnc3)nccc12 (racemic) | > 40 µM | 6.80
CC1CN(C(=O)c2ccccc2)CCN1S(=O)(=O)c1c[nH]c2c(-c3ccnc(N)n3)nccc12 (racemic) | > 40 µM | 6.30
CC1CN(C(=O)c2ccccc2)CCN1S(=O)(=O)c1c[nH]c2c(-c3ncon3)nccc12 (racemic) | > 40 µM | 5.91
CC1CN(C(=O)c2cnc3ccccc3n2)CCN1S(=O)(=O)c1c[nH]c2ncccc12 (racemic) | > 40 µM | 5.27
Cc1ncn(-c2nccc3c(S(=O)(=O)N4CCN(C(=O)c5ccccc5)CC4C)c[nH]c23)n1 (racemic) | > 40 µM | 6.62
